This passage reports Activity results from ChEMBL document CHEMBL3600334, “Neolignans from Aristolochia fordiana Prevent Oxidative Stress-Induced Neuronal Death through Maintaining the Nrf2/HO-1 Pathway in HT22 Cells” (J Nat Prod, 2015).

The subject of series [1] is HT-22. The series can be described thus: Neuroprotective activity in mouse HT22 cells assessed as decrease of glutamate-induced decrease in Bcl-2 protein expression at 30 uM pretreated […] by Western blotting assay.
Series [2] deals with HT-22. The experiment in a line: Cytotoxicity against mouse HT22 cells assessed as cell viability at 30 uM after 24 hrs by MTT assay. Conditions: ht-22, 24 h. It is filed as cell-based. The method in brief:
(§1)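 HT22 mouse hippocampal cells in DMEM/10% FBS, 37 °C, 5% CO2, seeded 10 000 cells/well and grown 24 h. Compounds added from DMSO stock (0.1% DMSO vehicle) for 24 h. MTT (5 mg/mL) 2 h at 37 °C, formazan dissolved in DMSO, OD 570 nm. Expressed as fold of untreated control; n = 6 wells.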
Background: Tetrazolium dyes change colour on reduction, which living cells bring about.

Series [3] relates to HT-22. The series can be described thus: Neuroprotective activity in mouse HT22 cells assessed as decrease of glutamate-induced decrease in Nrf2/HO-1 protein expression at 30 uM pretreated 30 mins before glutamate challenge measured after 12 hrs by Western blotting assay. It is filed as functional, cell-based. A general note: Immunoblotting shows a protein as a band on a membrane.

Series [4] concerns HT-22. The series can be described thus: Effect on Nrf2/HO-1 protein expression in mouse HT22 cells at 30 uM after 12 hrs by Western blotting assay.
Series [5] deals with HT-22. The series can be described thus: Neuroprotective activity in mouse HT22 cells assessed as protection against glutamate-induced change in cell morphology at 1 to 30 uM pretreated 30 mins before glutamate challenge measured after 24 hrs by MTT assay. The class given is functional, cell-based. Conditions: in the assay text read “by photomicroscopy” for “by MTT assay”. The method in brief: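 HT22 cells given compounds 30 min before 2 mM glutamate for 24 h. Morphology then photographed under a photomicroscope.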

Series [6] relates to HT-22. The experiment in a line: Neuroprotective activity in mouse HT22 cells assessed as protection against glutamate-induced cell death pretreated 30 mins before glutamate challenge measured after 24 hrs by MTT assay. The class given is functional, cell-based. The method in brief: (§2)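 HT22 cells seeded 10 000/well, 24 h. Compounds (0.1% DMSO vehicle) added 30 min before 2 mM glutamate, then 24 h. MTT (5 mg/mL) 2 h at 37 °C, formazan in DMSO, OD 570 nm. Fold of untreated control; mean ± SD, n = 6.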

Series [7] concerns HT-22. The experiment in a line: Neuroprotective activity in mouse HT22 cells assessed as decrease of glutamate-induced increase in LDH level at 30 uM pretreated 30 mins before glutamate challenge measured after 24 hrs.
Series [8] relates to HT-22. The experiment in a line: Neuroprotective activity in mouse HT22 cells assessed as decrease of glutamate-induced ROS production at 30 uM pretreated 30 mins before glutamate challenge measured after 12 hrs using H2DCF-DA staining by fluorescence assay. The class given is functional, cell-based. The method in brief: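 HT22 cells given 30 μM compound 30 min before 2 mM glutamate for 12 h. After a PBS wash, stained with 10 μM H2-DCF-DA in serum-free medium, 25 min, 37 °C, dark. Cells photographed, then lysed in 1% Triton X-100/PBS 10 min at 37 °C. Fluorescence read at ex 490/em 525 nm, as percent of untreated control.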

For series [9], the system named is HT-22. The series can be described thus: Neuroprotective activity in mouse HT22 cells assessed as protection against glutamate-induced cell death at 1 to 30 uM pretreated 30 mins before glutamate challenge measured after 24 hrs by MTT assay. The class given is functional, cell-based. The method in brief:
as §2

Series [10] has as its system HT-22. The experiment in a line: Cytotoxicity against mouse HT22 cells assessed as […] at 30 uM after 24 hrs by MTT assay. It is filed as cell-based. Conditions: ht-22, 24 h. The method in brief:
as §1

Calls of active or inactive are those of the source. The calls are words filed in the database; no cut-off is given here.

For `C/C=C/c1cc(OC)c2c(c1)[C@@H](C)[C@H](c1ccc(O)c(OC)c1)O2` [LICARINE A], the result with HT-22 [1], with HT-22 [3], with HT-22 [5], with HT-22 [7], with HT-22 [8] and in the series on HT-22 [9] was Active. The Activity entry in the series with HT-22 [2] is “Non-toxic”; in the series with HT-22 [6], “Dose-dependent effect”. Further, the result in the series with HT-22 [4] was inactive.

`C/C=C/c1ccc2oc(-c3ccc(O)cc3)c(C)c2c1` [RATANIAPHENOL II]: the figures for the Activity result in the series with HT-22 [10], in the series on HT-22 [2] and in the series with HT-22 [6] were “Toxic”, “Non-toxic” and “Dose-dependent effect”, respectively. In addition, the outcome in the series on HT-22 [1], with HT-22 [3], in the series on HT-22 [5], with HT-22 [7], in the series with HT-22 [8] and in the series with HT-22 [9] was Active. In the series with HT-22 [4], the outcome was inactive.

Take `COc1cc([C@H]2O[C@@H](c3ccc(O)c(OC)c3)[C@@H](C)[C@@H]2C)ccc1O`: the outcome with HT-22 [1], in the series with HT-22 [3], in the series on HT-22 [5], in the series on HT-22 [7], in the series with HT-22 [8] and in the series with HT-22 [9] was Active. Also, the Activity entry was “Non-toxic” in the series with HT-22 [2] and “Dose-dependent effect” in the series with HT-22 [6]. Besides, the outcome with HT-22 [4] was inactive.

For the molecule `C/C=C/c1cc(OC)c2oc(-c3ccc(O)c(OC)c3)c(C)c2c1`, the Activity entry with HT-22 [10] was “Toxic”; in the series with HT-22 [2], “Non-toxic”; in the series with HT-22 [6] it was “Dose-dependent effect”. In addition, the result in the series on HT-22 [1], in the series on HT-22 [3], in the series with HT-22 [5], in the series on HT-22 [7], with HT-22 [8] and in the series with HT-22 [9] was Active. Besides, the result in the series on HT-22 [4] was inactive.

Turning to `COc1cc([C@H]2O[C@@H](c3ccc(O)c(OC)c3)[C@H](C)[C@@H]2C)ccc1O` [NECTANDRIN B], the result in the series on HT-22 [1], in the series on HT-22 [3], in the series on HT-22 [5], with HT-22 [7], in the series on HT-22 [8] and in the series with HT-22 [9] was Active. The Activity result with HT-22 [2] is “Non-toxic”; in the series with HT-22 [6], “Dose-dependent effect”. In addition, in the series with HT-22 [4], the outcome was inactive.

Consider `C/C=C/c1cc(OC)c2oc(-c3ccc(O)cc3)c(C)c2c1`, for which the outcome in the series with HT-22 [1], with HT-22 [3], with HT-22 [5], in the series with HT-22 [7], in the series with HT-22 [8] and in the series with HT-22 [9] was Active. Also, the Activity entry is “Non-toxic” in the series with HT-22 [2] and “Dose-dependent effect” in the series with HT-22 [6]. Also, the result with HT-22 [4] was inactive.
